For 40 molecules, cytotoxicity results are on record in ChEMBL document CHEMBL4513216, “Probing the Open Global Health Chemical Diversity Library for Multistage-Active Starting Points for Next-Generation Antimalarials” (ACS Infect Dis, 2020).

This data set is described as follows: Toxicity liver stage against HepG2, at 10uM. Type of data set: cell-based. The arrangement: test concentration 10 uM, cell line HepG2-A16-CD81EGFP. The following applies: human, HepG2-A16-CD81EGFP cells; read-out: INHIBITION
In outline:
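Uninfected HepG2-A16-CD81EGFP cells, 3 × 10^3 per well, 1536-well, plated on prespotted compound at 10 μM final, parasite-free screening media added to match infected plates; puromycin 10 μM positive, DMSO 0.5% negative; run in parallel with 48 h PbLuc assay at 37 °C, 5% CO2; viability by CellTiter-Glo luminescence, normalized to controls.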
Turning to `CC(C)(C)C(O)CN1CCN(C(=O)COCC2CC2)CC1` (stereo not given), the cytotoxicity at 10 µM was 5.54%.

`Cc1ncsc1CN1CCn2nc(CCC(=O)N3CCCC3)cc2C1`: the cytotoxicity at 10 µM is -22.2%.

With `CS(=O)(=O)N1CCC[C@]2(C[C@@H](Oc3ncccc3F)CO2)C1`, the cytotoxicity at 10 µM is 4.09%.

In the case of `CN1C(=O)CCC12CCCN(C(=O)c1ccncc1F)C2` (stereo not given), the cytotoxicity at 10 µM was 11%.

As for `COc1cc2nc(C)n(CC(=O)O)c(=O)c2cc1OC`, the cytotoxicity at 10 µM came to 5.68%.

As to `O=C(NCC1CC1)c1cc(Br)cnc1N1CCCCC1`, the cytotoxicity at 10 µM is 3.1%.

Regarding `Cc1nc(C)n(CC2CCCN(CCOc3ccccc3C#N)C2)n1` (stereo not given), the cytotoxicity at 10 µM turned out to be 4.61%.

`CC(=O)N(C)c1nc(CN2CCN(Cc3nccn3C)CC2)cs1`: the cytotoxicity at 10 µM amounted to 8.82%.

On to `CCN(C(=O)CCc1ccccc1)C1CC(=O)NC1=O` (stereo not given), for which the cytotoxicity at 10 µM was -7.32%.

On to `O=C(C1CC1)N1CCN(Cc2coc(-c3ccc(Cl)cc3)n2)CC1`, for which the cytotoxicity at 10 µM was 17.3%.

As to `CC1CCCN(c2ncc(-c3ccccc3F)c(-c3nccn3C)n2)C1` (stereo not given), the cytotoxicity at 10 µM turned out to be 26.8%.

`O=C(CSC1=NS(=O)(=O)c2cc(Cl)ccc2N1)c1ccccc1`: the cytotoxicity at 10 µM turned out to be 13.6%.

Consider `CCOc1ccc(CNCCCn2ccnc2)cc1Br`, for which the cytotoxicity at 10 µM is -6.81%.

Consider `CCOC(=O)CC1(Nc2nc(C)nc3c2cnn3C)CCCCC1`, for which the cytotoxicity at 10 µM stood at 5.03%.

With `CC(C)Cc1cc(CNC(=O)c2cccc3c2OCC3)no1`, the cytotoxicity at 10 µM was -47.9%.

As to `Cc1occc1C(=O)N1CCCN(Cc2cnn(C(C)C)c2)CC1`, the cytotoxicity at 10 µM is -5.62%.

With `CC(=O)Nc1ccc([C@@H](O)[C@H]2COCC(=O)N2CC(C)C)cc1`, the cytotoxicity at 10 µM is -6.6%.

On to `Cn1cc(NS(=O)(=O)c2ccc(OC(F)(F)F)cc2)ccc1=O`, for which the cytotoxicity at 10 µM stood at 33.4%.

Consider `CCN1CCc2c(CNC(=O)c3nccn3C)cncc2C1`, for which the cytotoxicity at 10 µM is -109%.

In the case of `COC(=O)[C@H](CSC)Nc1nc(C2CCCC2)nc2c1cnn2C`, the cytotoxicity at 10 µM was -52.6%.

Turning to `CCn1cnnc1CNC(=O)N1CCN(C(C)C)CC1`, the cytotoxicity at 10 µM is -18.1%.

For the molecule `O=C(Cc1cccc(F)c1F)NS(=O)(=O)c1ccc(Cl)cc1F`, the cytotoxicity at 10 µM was -6.11%.

On to `CC(C)(C)c1cn2nc(N3CCCC3Cn3cccn3)sc2n1` (stereo not given), for which the cytotoxicity at 10 µM is -23.8%.

Take `CC(NCc1ccncc1)c1cc2c(cc1Br)OCCO2` (stereo not given): the cytotoxicity at 10 µM is -1.41%.

Consider `COc1cccc(CNc2c(C)nn(C(C)C)c2C)c1`, for which the cytotoxicity at 10 µM is -46.9%.

`COc1ccc(OC)c(C(C)Nc2nc3c(C)nn(C)c3c(=O)n2C)c1` (stereo not given): the cytotoxicity at 10 µM was -15%.

Take `O=C(Nc1cn[nH]c1)NC1CCN(c2ccccc2OC(F)F)C1` (stereo not given): the cytotoxicity at 10 µM was 26.1%.

Turning to `COc1ccc(-n2cc3[nH]c(=O)n(C(C)C)n3c2=O)cc1`, the cytotoxicity at 10 µM came out at 2.03%.

As for `Cc1cnn(CC2CN(Cc3nc(C)no3)CCO2)c1` (stereo not given), the cytotoxicity at 10 µM is -18.5%.

As for `COc1ccccc1N1CCCC(Nc2ncccn2)C1=O` (stereo not given), the cytotoxicity at 10 µM amounted to 4.96%.

As to `c1ccc(-c2nccc(N3CCc4c(ncn4C4CC4)C3)n2)cc1`, the cytotoxicity at 10 µM turned out to be 7.22%.

As to `O=c1n(Cc2ccccn2)nc(C2CCNCC2)n1Cc1ccccc1`, the cytotoxicity at 10 µM turned out to be 2.69%.

Take `COC(=O)CC(c1ccc(OC)c(O)c1)c1oc(C)cc(=O)c1O` (stereo not given): the cytotoxicity at 10 µM was -0.634%.

On to `CCOC(=O)N1CCN(C(=O)C2Cc3ccccc3CN2C)CC1` (stereo not given), for which the cytotoxicity at 10 µM was -19.2%.

`COCCNC(=O)Nc1cc2c(cc1SC)OCCO2`: the cytotoxicity at 10 µM was -3.59%.

`NCCN1CCC(c2nnc(Cn3ccnc3)n2C2CC2)CC1`: the cytotoxicity at 10 µM was -3.07%.

As to `CC(C)CCn1ccc(NC2CCSC2)n1` (stereo not given), the cytotoxicity at 10 µM amounted to 6.93%.

Regarding `CSc1ccsc1C(=O)NC(Cc1ccccc1)C(N)=O` (stereo not given), the cytotoxicity at 10 µM is -5.24%.

Turning to `Cc1noc([C@]23COC[C@H]2CN(C(=O)CN(C)C)C3)n1`, the cytotoxicity at 10 µM is -104%.

As for `Cc1c(C(=O)NCC(C)C)nnn1-c1cccc2c1CCN(C(C)C)C2`, the cytotoxicity at 10 µM is -12.3%.
